Compound activity deposited in PubChem BioAssay by several laboratories.
NF-kB neuron act = activators of NF-kB expression in neurons, primary screen, cell-based, HTS; fold change at 12.5 µM; AID 1239, 2008; 190,000 tested, 1.6% active; human neuronal cells, NF-kB reporter expression; stronger effect = higher value; in the data active = fold change above about 3.3
APP 5'UTR act = activators of APP 5'UTR luciferase reporter, primary screen, SH-SY5Y cells; SH-SY5Y APP 5'UTR luciferase reporter, luminescence; zero percent = DMSO vehicle wells; activation, % at 2 µM; 190,000 tested, 1% active; AID 1276, 2008;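 active = activation above a set limit, based on mean plus 3 SD of controls, cut at about 140% in these data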
STAT1 blocker = STAT1 signaling inhibitors, primary screen, cell-based, HTS, luciferase reporter | NIH 3T3 STAT1-luciferase reporter, IFN-gamma, luminescence | inhibition, % at 5.5 µM | 200,000 tested, 0.35% active | AID 920, 2007;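 active = inhibition above a set limit, the mean inhibition across all tested compounds plus 3 SD, cut at about 34% in these data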;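 note: 0% = IFN-gamma with DMSO and 100% = IFN-gamma with 300 µM nifuroxazide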
STAT1 act = STAT1 signaling activators, primary screen, cell-based, HTS, luciferase reporter | NIH 3T3 STAT1-luciferase reporter, IFN-gamma, luminescence; 100% = IFN-gamma alone, no compound | 200,000 tested, 2.6% active | activation (% of control), % at 5.5 µM | AID 932, 2007;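 active = activation above the screen-wide mean activation plus 3 SD, cut at about 130% in these data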;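 note: raw ratio to IFN-gamma control signal so 100% means no change and 0% no light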
STAT3 act = IL-6 driven STAT3 reporter potentiators, primary screen, U3A cells, luciferase, luminescence, MLSCN library. IL-6 STAT3-luciferase reporter; 100% = signal with IL-6 EC80 alone. activation (% of control), % at 5.6 µM. 190,000 tested, 0.91% active. AID 871, 2007;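 active = activation above the screen-wide mean of compound activation plus 3 SD, cut at about 130% in these data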;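 note: 0% = background luminescence of wells with medium and substrate only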
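Material: STAT1-lacking human U3A cells, STAT3 luciferase reporter | Benchmarks: IL-6-only wells as 100% reference | Probe or stimulus: IL-6 (33 ng/mL) | Timing: Compound 1 h, then IL-6 6 h at 37 °C | Detection: Luminescence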
Pf gametocyte = late stage P. falciparum gametocyte viability inhibitors, primary screen, ATP luminescence, HTS. P. falciparum stage V gametocytes, 24 h. inhibition, % at 10.9 µM. AID 743093, 2013. 150,000 tested, 0.065% active;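 active = inhibition above the mean plus 3 SD of compounds within the control limits, set per campaign, cut at about 38% in these data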;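 note: 0% = DMSO wells and 100% = medium only without gametocytes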
Starred values were filed as active, the others as inactive; . = not tested or not shown; ! = not active in a repeat. Shown are actives, neighbours in structure and some others; about 3.9% of the full set was active somewhere.

SMILES	NF-kB neuron act	APP 5'UTR act	STAT1 blocker	STAT1 act	STAT3 act	Pf gametocyte
Clc1ccc(-c2nc3ccncc3[nH]2)cc1	1.32	16.4	-44.9	141.0*	99.7	8.8
O=C(O)CCC(=O)Nc1ccc(N=Nc2ccccc2)cc1	1.19	-0.1	-9.1	109.2	98.6	.
Cc1ccc(C(=O)NCC(=O)NC2CCCC2)cc1	1.3	12.9	-1.4	98.6	106.3	-7.2
Cn1c(Cl)nc2ccccc21	0.95	-9.6	16.7	84.6	124.3	6.2
CC(C)CC(=O)Nc1ccc(-c2nc3ccccc3c(=O)[nH]2)cc1	1.28	183.8*	-42.2	139.7*	79.5	3.8
Cc1ccccc1Nc1nc(N)c2ccccc2n1	8.95*	144.1*	-8.4	107.5	52.3	24.7
COc1ccccc1NC(=O)COc1ccccc1C(=O)c1cnn(-c2ccccc2)c1	1.52	53.7	-9.6	108.8	109.3	8.8
CCOc1ncccc1C(=O)OCC(=O)Nc1ccc(-c2nc3ccc(C)cc3s2)cc1	3.45*	163.9*	-18.6	116.8	39.0	5.8
COc1ccc(C(C(N)=O)c2ncc(C(F)(F)F)cc2Cl)cc1OC (stereo not given)	1.15	10.8	1.6	95.9	105.1	.
CN1CCN(NC(=O)CN2C(=O)/C(=C/c3c(Cl)cccc3Cl)SC2=S)CC1	1.31	2.6	0.4	99.7	135.2*	.
CC1CC1C(=O)OCC(=O)Nc1ccc(N=Nc2ccccc2)cc1 (stereo not given)	5.89*	142.9*	-53.4	147.8*	101.0	-22.1
C/C(=N\Nc1cccc2cccnc12)c1ccccc1O	6.93*	202.0*	-19.7	118.2	111.6	13.4
CCC(CC)C(=O)Nc1cc(Cl)ccc1C	0.89	4.5	4.9	92.6	97.2	.
CCOc1cccc(C(=O)Nc2nnc(-c3ccco3)s2)c1	3.3*	119.8	-26.8	124.6	60.9	-47.1
CCC(=O)N1N=C(c2ccc(NS(C)(=O)=O)cc2)CC1c1ccc(N(C)C)cc1 (stereo not given)	2.04	23.6	-33.8	128.6*	111.0	.
CCNC(=S)N(CCCO)Cc1cc2cc3c(cc2[nH]c1=O)OCCO3	.	.	.	.	.	-17.9
COc1ccc(-c2ccc(SC)nn2)cc1	.	113.7	58.7*	46.1	30.0	34.4
O=C1NN(c2ccccc2)C(=O)/C1=C/c1ccc(-c2ccc(Cl)c(C(=O)O)c2)o1	1.11	10.8	-1.0	100.6	104.2	.
NC(=S)N/N=C\c1c(OCc2ccccc2Cl)ccc2ccccc12	1.19	-6.3	-33.2	127.6	87.8	-7.3
Fc1ccc(-c2nnc(-c3ccc(Cl)cc3)o2)cc1	4.2*	37.3	-38.2	135.0*	81.6	17.0
CN(C)c1ccc(/C=N/NC(=O)c2ccnn2C)cc1	4.36*	46.0	-26.0	122.1	87.3	-22.4
N#C/C(=C/c1cccnc1)c1ccccc1	.	.	.	.	.	-7.8
Cc1nc2sc(C(=O)c3ccccc3)c(N)c2c(C)c1C	.	12.8	-14.2	113.5	94.1	6.0
COc1ccc2nc(/N=C(\N)NC(=O)N3c4ccccc4Sc4ccccc43)nc(C)c2c1	0.6	2.3	-10.1	109.0	93.1	.
O=C(/C=C/c1ccco1)N1CCc2ccccc21	7.7*	249.7*	12.2	90.0	73.4	-10.9
SMILES	NF-kB neuron act	APP 5'UTR act	STAT1 blocker	STAT1 act	STAT3 act	Pf gametocyte
C(=C\c1nc(-c2ccncc2)no1)/c1ccccc1	.	115.8	-53.9	150.0*	94.0	.
CCN1CCC(N2CCN(c3ccccc3OC)CC2)CC1	.	.	.	.	.	-4.7
COc1ccc(-c2nnc(SCC(=O)c3cc(C)n(Cc4cccs4)c3C)o2)cc1	1.77	4.7	1.7	98.4	103.7	.
CCn1c(NCc2ccc(N(C)C)cc2)nc2ccccc21	1.28	16.7	4.4	96.0	102.0	.
COc1ccccc1CNC(=O)C(NS(=O)(=O)c1ccc2c(c1)OCCO2)C(C)C (stereo not given)	1.25	-1.2	7.8	93.1	89.1	.
Cc1cc(O)ccc1Nc1nc(-c2cccs2)cs1	7.15*	147.7*	-22.2	120.7	97.1	-30.7
C=CCc1cccc(C=Nc2c[nH]c(=O)[nH]c2=O)c1O	.	.	.	.	.	0.6
CC(=O)Nc1ccc(SCC(=O)c2cc(C)n(Cc3cccs3)c2C)cc1	0.32	112.1	47.5*	56.9	25.1	.
O=C(Cc1ccc(Cl)cc1Cl)OCC(=O)N1CCN(C(=O)c2ccco2)CC1	0.86	17.0	-4.2	103.9	101.4	.
Brc1ccc(-c2nnc(-c3cccnc3)c3conc23)cc1	.	-6.5	-1.8	101.6	134.3*	.
CCc1ccc(C(=O)COC(=O)c2cccs2)cc1	1.8	156.3*	-22.6	115.3	79.5	.
Nc1cc(-c2ccc(Cl)cc2)nn1S(=O)(=O)c1ccc(Cl)cc1	1.27	4.9	5.0	95.5	87.6	.
COc1cc(NC(=O)c2cc(-c3ccccc3Cl)on2)cc(OC)c1OC	.	.	.	.	.	-7.7
Cn1c(-c2ccccc2)cnc1SCc1nc2ccccc2c(=O)[nH]1	1.78	142.2*	-37.2	134.3*	88.6	6.6
CCN1/C(=C/c2ccc3cc(C)cc(C)c3[n+]2CC)Sc2cc(C)ccc21	0.92	-61.4	17.3	83.4	28.9	0.0
CCN(CC)S(=O)(=O)c1cccc(C(=O)Nc2ccc(Cl)cn2)c1	1.48	0.7	-14.2	113.0	98.7	1.1
O=C(NCc1cccc(OC(F)(F)F)c1)c1ccc2c(c1)S(=O)(=O)c1cc(Cl)ccc1C2=O	.	.	.	.	.	3.8
CC(C)(C)c1ccc(/C=N/Nc2ccc(C(=O)O)cc2)cc1	4.48*	55.3	73.6*	34.4	27.0	-11.5
C[C@]12CCC(=O)C=C1CC[C@@H]1[C@@H]2[C@@H](O)C[C@@]2(C)[C@H]1CC[C@]2(O)C(=O)COC(=O)CCC(=O)O	1.01	69.6	-31.9	129.0*!	93.5	.
Cc1cccc2[nH]c(CN(C)C(=O)CC3C(=O)NCCN3CC(C)(C)C)nc12 (stereo not given)	1.08	5.4	3.7	95.2	98.1	-4.1
CCOC(=O)C1CCCN(c2ncnc3c2cnn3-c2cccc(C)c2)C1 (stereo not given)	0.88	10.5	-0.5	100.5	73.1	-21.5
COc1ccc(Br)cc1C(=O)NC(=S)Nc1c(C)n(C)n(-c2ccccc2)c1=O	.	.	.	.	.	-1.6
c1ccc(Sc2cnc3ccccc3n2)cc1	1.56	38.1	-36.0	133.6*	110.1	.
FC(F)Oc1ccccc1/C=N/n1cnc2ccccc21	1.81	38.5	-37.0	134.1*	116.8	21.2
CC(=O)c1cccc(NC(=O)c2ccco2)c1	1.39	6.1	-3.8	103.4	91.8	.
CSc1ccc(C2c3[nH]c4ccccc4c3CCN2C(=O)c2ccnn2C)cc1 (stereo not given)	2.95	70.7	-39.8	137.2*	149.9*	-15.6
CCOc1ccc2ccccc2c1CNCCN1CCOCC1	7.73*	1.5	-2.8	102.5	99.3	.
CCOC(=O)c1cnc2c(ccc3ccccc32)c1N	.	.	.	.	.	7.5
CNC(=O)c1cc2c(s1)CCCCCC2	1.14	-6.9	0.1	99.9	97.5	19.2
